The record followed here is ChEMBL document CHEMBL2021845, “Targeting anthracycline-resistant tumor cells with synthetic aloe-emodin glycosides” (ACS Med Chem Lett, 2011).

The source made the active and inactive calls. The calls are words filed in the database; no cut-off is given here.

The subject of one data set is MOLT-4. The data set can be described thus: Cytotoxicity against human MOLT4 cells after 24 hrs by XTT assay. It counts as functional, cell-based. Particulars: MOLT-4, 24 h.
In data set [1] the test system is SK-OV-3. The data set can be described thus: Cytotoxicity against human SKOV3 cells after 24 hrs by XTT assay. The settings on record: SK-OV-3, 24 h. The format is functional, cell-based.
Data set [2] relates to OVCAR-3. The data set can be described thus: Cytotoxicity against human OVCAR3 cells after 24 hrs by XTT assay. The format is functional, cell-based. Particulars: OVCAR-3, 24 h. In general terms: Tetrazolium dyes change colour on reduction, which living cells bring about.
Data set [3] in a line: Cytotoxicity against human NAR cells after 24 hrs by XTT assay. The format is functional, cell-based.
The subject of data set [4] is MCF7. The data set can be described thus: Cytotoxicity against human MCF7 cells after 24 hrs by XTT assay. The settings on record: MCF7, 24 h. It counts as functional, cell-based.
Data set [5] can be described thus: (§1) Cytotoxicity against doxorubicin-resistant human NAR cells assessed as cell viability at 100 uM after 24 hrs by XTT assay. It counts as functional. Particulars: read-out: Activity. Summed up:
(§2)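 NAR ovarian cancer cells with P-glycoprotein efflux pump overexpression; 24 h exposure to compound up to 100 μM; cell viability read-out.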

Data set [6] is described as follows: Toxicity in Wistar rat erythrocytes assessed as hemolysis at 50 uM after 1 hr. The format is cell-based, Erythrocyte. The settings on record: read-out: Activity.
Data set [7] deals with MCF7. The data set can be described thus: Cytotoxicity against doxorubicin-resistant human MCF7 cells assessed as cell viability at 20 uM after 24 hrs by XTT assay. The format is functional. Particulars: MCF7, 24 h, read-out: Activity.
The test system of data set [8] is SK-OV-3. The data set can be described thus: Cytotoxicity against human SKOV3 cells assessed as cell viability at 20 uM after 24 hrs by XTT assay. The settings on record: SK-OV-3, 24 h, read-out: Activity. It counts as functional.
Data set [9] is described as follows: Cytotoxicity against human lymphocytes assessed as cell viability at 20 uM after 24 hrs by XTT assay relative to untreated control. The format is cell-based, Lymphocyte. Particulars: read-out: Activity. The method, boiled down: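 Normal human lymphocyte samples from two individuals; 24 h incubation with compound at 20 μM; viability expressed relative to an untreated cell control.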

The subject of data set [10] is Nucleic Acid. The data set can be described thus: Binding affinity to Escherichia coli pBR322 DNA assessed as DNA migration at 200 uM after 15 mins by agarose gel electrophoresis. It counts as nucleic-acid assay. The method, boiled down: (§3)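 Supercoiled plasmid pBR322 DNA was preincubated with compound at 200 or 20 μM. Samples were run on a 1% agarose gel for 4 h at 70 V and stained with ethidium bromide. Unwinding was judged qualitatively from the shift in migration of supercoiled DNA against a no-drug lane.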

Data set [11] has as its system OVCAR-3. The data set can be described thus: Cytotoxicity against human OVCAR3 cells assessed as induction of cell death at 10 uM after 24 hrs by trypan blue dye exclusion test. It counts as functional, cell-based. The method, boiled down:
(§4)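 Cells were incubated with 10 μM compound for 24 h. A trypan blue dye exclusion test in cell suspension then counted total and dye-stained (dead) cells against an untreated control.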

The test system of data set [12] is NAR. The description is as §1. The format is functional. Summed up:
as §2

Data set [13] deals with NAR. The data set can be described thus: Cytotoxicity against human NAR cells assessed as induction of cell death at 10 uM after 24 hrs by trypan blue dye exclusion test. It counts as functional, cell-based. Summed up: as §4
Data set [14] has as its system Nucleic Acid. The data set can be described thus: Binding affinity to Escherichia coli pBR322 DNA assessed as DNA migration at 20 uM after 15 mins by agarose gel electrophoresis. The format is nucleic-acid assay. The method, boiled down:
as §3

Data set [15] is described as follows: Drug uptake in doxorubicin-resistant human NAR cell plasma membrane at 5 uM after 2 hrs by confocal microscopic analysis. It counts as ADME, cell-based. Summed up:
(§5)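 P-gp-overexpressing NAR ovarian cancer cells were incubated with 5 μM compound for 2 h, then fixed in paraformaldehyde. Plasma membranes were stained with carbocyanine tracer DiD. Confocal imaging used Ex/Em 488/525 nm for the drug and 640/685 nm for DiD, to localize drug in membrane versus cell interior.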

In data set [16] the test system is OVCAR-3. The data set can be described thus: Cytotoxicity against human OVCAR3 cells assessed as cell viability at 20 uM after 24 hrs by XTT assay. It counts as functional. Particulars: OVCAR-3, 24 h, read-out: Activity.
Data set [17] has as its system Nucleic Acid. The data set can be described thus: Binding affinity to Escherichia coli pBR322 DNA assessed as DNA unwinding at 5 to 10 uM after 15 mins by agarose gel electrophoresis. It counts as nucleic-acid assay.
Data set [18] in a line: Cytotoxicity against human lymphocytes assessed as cell viability after 24 hrs by XTT assay relative to untreated control. The format is cell-based. The settings on record: Lymphocyte. The method, boiled down:
(§6)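 Normal human lymphocytes from two individual donors were exposed to compound for 24 h or for a 3 h incubation. Viability was expressed relative to an untreated-cell control, and IC50 was derived per blood sample.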

The nature of data set [19]: Cellular uptake in doxorubicin-resistant human NAR cells at 5 uM after 2 hrs by confocal microscopic analysis. The format is ADME, cell-based. The method, boiled down: as §5
Data set [20] can be described thus: Cytotoxicity against human lymphocytes assessed as cell viability after 3 hrs by XTT assay relative to untreated control. It counts as cell-based. The settings on record: Lymphocyte. Summed up:
as §6

With `O=C1c2cccc(O)c2C(=O)c2c(O)cc(CO)cc21` [ALOE-EMODIN], the IC50 (in general, the concentration that gives 50% inhibition) is greater than 20 µM in the data set on MOLT-4; greater than 20 µM in the data set on SK-OV-3 [1]; greater than 20 µM in the data set on OVCAR-3 [2]; greater than 100 µM in data set [3]; greater than 20 µM with MCF7 [4]. In data set [5], the viability at 100 µM stood at 78%. Further, the hemolysis at 1 h, 50 µM in data set [6] amounted to 0%. The viability at 20 µM was determined as 77% with MCF7 [7] and 98% in the data set with SK-OV-3 [8]. Moreover, in [9], the viability at 24 h, 20 µM was determined as 77%. Also, the outcome in the data set with Nucleic Acid [10] was inactive.
In the case of `COc1cccc2c1C(=O)c1c(O)c3c(c(O)c1C2=O)C[C@@](O)(C(=O)CO)C[C@@H]3O[C@H]1C[C@H](N)[C@H](O)[C@H](C)O1` [DOXORUBICIN], the IC50 in the data set with MOLT-4 was 0.2 µM; in the data set with SK-OV-3 [1], greater than 20 µM; in the data set on OVCAR-3 [2], greater than 20 µM; in data set [3], greater than 100 µM; in the data set on MCF7 [4] it was greater than 20 µM. Besides, the result with OVCAR-3 [11], in the data set on NAR [12] and with NAR [13] was inactive. For the same compound, in data set [6], the hemolysis at 1 h, 50 µM worked out at 2%. Further, the viability at 20 µM in the data set on MCF7 [7] is 83%; in the data set with SK-OV-3 [8], 63%; with OVCAR-3 [16], 61%. Further, the outcome with Nucleic Acid [14] and with Nucleic Acid [10] was Active. Besides, the viability at 24 h, 20 µM in [9] was determined as 100%. Moreover, in data set [15], the Drug uptake result is recorded as “Active”.
Regarding `C[C@@H]1O[C@@H](OCc2cc(O)c3c(c2)C(=O)c2cccc(O)c2C3=O)C[C@@H](N)[C@H]1O`, the IC50 in the data set on MOLT-4 was found to be 5.4 µM; in the data set on SK-OV-3 [1], 13.5 µM; with OVCAR-3 [2], 15.7 µM; in data set [3], 18 µM; in the data set with MCF7 [4], 12.7 µM. In addition, the outcome in the data set with Nucleic Acid [17] and in the data set on Nucleic Acid [10] was inactive.
As to `C[C@H]1O[C@@H](OCc2cc(O)c3c(c2)C(=O)c2cccc(O)c2C3=O)C[C@@H](N)[C@@H]1O`, the IC50 in the data set with MOLT-4 is 7.6 µM; with SK-OV-3 [1] it was greater than 20 µM; in the data set on OVCAR-3 [2], 6.4 µM; in data set [3], greater than 100 µM; in the data set on MCF7 [4], 11.9 µM. Besides, the result in the data set on Nucleic Acid [17] and in the data set with Nucleic Acid [10] was inactive. Moreover, the viability at 20 µM in the data set with SK-OV-3 [8] was determined as 92%.
For `C[C@@H]1O[C@@H](OCc2cc(O)c3c(c2)C(=O)c2cccc(O)c2C3=O)C[C@H](N)[C@H]1O`, the IC50 with MOLT-4 was 5.8 µM; in the data set with SK-OV-3 [1] it was 6.9 µM; in the data set on OVCAR-3 [2], 5.2 µM; in data set [18] it was 3 µM; in data set [3] it was 8.6 µM; in the data set on MCF7 [4], 7.1 µM. In addition, the IC50 in data set [20] turned out to be 3 µM. The Drug uptake result in [19] was “Active”. Besides, the result in the data set with OVCAR-3 [11] and with NAR [13] was Active. Further, the outcome with Nucleic Acid [17] and with Nucleic Acid [10] was inactive. In addition, in [6], the hemolysis at 1 h, 50 µM came out at 3%.
In the case of `C[C@H]1O[C@@H](OCc2cc(O)c3c(c2)C(=O)c2cccc(O)c2C3=O)C[C@H](N)[C@@H]1O`, the IC50 in the data set with MOLT-4 was 12.8 µM; in the data set with SK-OV-3 [1] it was greater than 20 µM; in the data set on OVCAR-3 [2], greater than 20 µM; in data set [3], 28.3 µM; in the data set on MCF7 [4] it was greater than 20 µM. The result in the data set with Nucleic Acid [17] and with Nucleic Acid [10] was inactive. Besides, the viability at 20 µM is 83% in the data set with MCF7 [7], 84% in the data set on SK-OV-3 [8] and 60% in the data set with OVCAR-3 [16].
